Data: ChEMBL document CHEMBL4028873, “The Discovery of a Dual TTK Protein Kinase/CDC2-Like Kinase (CLK2) Inhibitor for the Treatment of Triple Negative Breast Cancer Initiated from a Phenotypic Screen” (J Med Chem, 2017)
The source made the active and inactive calls. The rule behind the calls is not given here.

Legend:
CAL-51 [1] = assay: Cytotoxicity against human CAL51 cells assessed as reduction in cell viability after 3 days by CellTiter-Glo assay; assay type: functional, cell-based; details: CAL-51, 72 h
BT-474 = assay: Cytotoxicity against human BT474 cells assessed as reduction in cell viability after 3 days by CellTiter-Glo assay; assay type: cell-based; details: BT-474, 72 h
[2] = Metabolic stability in rat liver S9 fraction assessed as percent of compound remaining after 60 mins; assay type: ADME, tissue-based; details: read-out: Stability
[3] = Metabolic stability in human liver S9 fraction assessed as percent of compound remaining after 60 mins; assay type: ADME, tissue-based; details: read-out: Stability
[4] = Clearance in rat at 2 mg/kg, iv; assay type: ADME, organism-based; details: in vivo
[5] = Volume of distribution at steady state in rat at 2 mg/kg, iv; assay type: ADME, organism-based; details: in vivo, read-out: Vdss
[6] = Mean residence time in rat at 2 mg/kg, iv; assay type: ADME, organism-based; details: in vivo
[7] = Clearance in SCID mouse at 10 mg/kg, iv; assay type: ADME, organism-based; details: in vivo
[8] = Mean residence time in SCID mouse at 10 mg/kg, iv; assay type: ADME, organism-based; details: in vivo
Mus musculus = assay: Toxicity in SCID mouse xenografted with human CAL51 cells assessed as loss in body weight at 5 mg/kg, iv administered every 4 days for 16 days relative to control; assay type: organism-based; details: in vivo
CAL-51 [9] = assay: Antiproliferative activity against human CAL51 cells xenografted in SCID mouse assessed as tumor growth inhibition at 5 mg/kg, iv administered every 4 days for 16 days; assay type: functional, organism-based
Summary of the method: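 Mice bearing tumors of about 125 mm3 randomized (n = 8−10/group) and given compound intravenously at the listed doses and schedules. Tumors measured twice weekly by digital caliper on long and short axes; volume = width² × length/2.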

`CNC(=O)c1ccc(Nc2nc(O[C@H]3CC[C@](C)(O)CC3)c3c(-c4ccc5nc(C)oc5c4)c[nH]c3n2)c(OC)c1` gave an IC50 (CAL-51 [1]) of 15 nM and an IC50 (BT-474) of 893 nM.
With `CNC(=O)c1ccc(Nc2nc(OC3CCCC3)c3c(-c4ccccc4)c[nH]c3n2)c(OC)c1` the IC50 (CAL-51 [1]) was 496 nM, the IC50 (BT-474) was 10000 nM and the remaining at 1 h [2] was 86%.
For `CNC(=O)c1ccc(Nc2nc(OCCO)c3c(-c4ccc5nc(C)oc5c4)c[nH]c3n2)c(OC)c1`, the IC50 (CAL-51 [1]) was 56 nM and the IC50 (BT-474) was 694 nM.
`CNC(=O)c1ccc(Nc2nc(OC3CCCC3)c3c(-c4cn[nH]c4)c[nH]c3n2)c(OC)c1` showed an IC50 (CAL-51 [1]) of 9 nM, an IC50 (BT-474) of 8120 nM and a remaining at 1 h [2] of 36%.
For `CNC(=O)c1ccc(Nc2nc(OC3CCCC3)c3c(-c4cc[nH]n4)c[nH]c3n2)c(OC)c1`, the IC50 (CAL-51 [1]) was 460 nM, the IC50 (BT-474) was 10000 nM and the remaining at 1 h [2] was 53%.
For `COc1cc(C(=O)NC2COC2)ccc1Nc1nc(OC2CCCC2)c2c(-c3ccc4nc(C)oc4c3)c[nH]c2n1`, the IC50 (CAL-51 [1]) was 123 nM, the IC50 (BT-474) was 10000 nM and the remaining at 1 h [2] was 91%. For the same compound, the remaining at 1 h [3] was 79%, the clearance [4] was 13 mL/min/kg and the Vd [5] was 3.7 L/kg. For the same compound, the MRT [6] was 4.7 h, the clearance [7] was 14.3 mL/min/kg and the MRT [8] was 1.4 h.
`COc1ccccc1Nc1nc(OC2CCCC2)c2c(-c3ccc4nc(C)oc4c3)c[nH]c2n1` gave an IC50 (CAL-51 [1]) of 771 nM and an IC50 (BT-474) of 10000 nM.
Compound `CNC(=O)c1ccc(Nc2nc(OC3CCCC3)c3c(-c4ccc5nc[nH]c5c4)c[nH]c3n2)c(OC)c1` has an IC50 (CAL-51 [1]) of 17 nM, an IC50 (BT-474) of 158 nM and a remaining at 1 h [2] of 46%.
Compound `COc1cc(C(=O)N2CCN(C)CC2)ccc1Nc1nc(OC2CCCC2)c2c(-c3ccc4nc(C)oc4c3)c[nH]c2n1` has an IC50 (CAL-51 [1]) of 37 nM and an IC50 (BT-474) of 3210 nM.
In the case of `COc1cc(C(=O)NC(C)(C)CO)ccc1Nc1nc(OC2CCCC2)c2c(-c3ccc4nc(C)oc4c3)c[nH]c2n1`, the IC50 (CAL-51 [1]) is reported as 109 nM and the IC50 (BT-474) is reported as 6090 nM.
For `CNC(=O)c1ccc(Nc2nc(O)c3c(-c4ccc5nc(C)oc5c4)c[nH]c3n2)c(OC)c1`, the IC50 (CAL-51 [1]) was 10000 nM and the IC50 (BT-474) was 10000 nM.
With `CNC(=O)c1ccc(Nc2nc(OC(C)C)c3c(-c4ccc5nc(C)oc5c4)c[nH]c3n2)c(OC)c1` the IC50 (CAL-51 [1]) was 40 nM, the IC50 (BT-474) was 946 nM and the remaining at 1 h [2] was 69%. For the same compound, the remaining at 1 h [3] was 78%, the clearance [4] was 33.9 mL/min/kg and the Vd [5] was 7.2 L/kg. For the same compound, the MRT [6] was 3.5 h, the clearance [7] was 7.71 mL/min/kg and the MRT [8] was 4.8 h.
Work on `CNC(=O)c1ccc(Nc2nc(OC3CCOCC3)c3c(-c4ccc5nc(C)oc5c4)c[nH]c3n2)c(OC)c1` yielded an IC50 (CAL-51 [1]) of 20 nM, an IC50 (BT-474) of 10000 nM and a remaining at 1 h [2] of 75%. The remaining at 1 h [3] was 70%, the clearance [4] was 22.6 mL/min/kg and the Vd [5] was 3.8 L/kg. The MRT [6] was 2.9 h, the clearance [7] was 67.6 mL/min/kg and the MRT [8] was 1.8 h.
Compound `CNC(=O)c1ccc(Nc2nc(OC3CCCC3)c3c(-c4ccc(-c5ccn[nH]5)cc4)c[nH]c3n2)c(OC)c1` has an IC50 (CAL-51 [1]) of 61 nM, an IC50 (BT-474) of 10000 nM and a remaining at 1 h [2] of 84%.
Compound `CNC(=O)c1ccc(Nc2nc(OC3CCCC3)c3c(-c4ccc5oc(C)nc5c4)c[nH]c3n2)c(OC)c1` has an IC50 (CAL-51 [1]) of 642 nM, an IC50 (BT-474) of 10000 nM and a remaining at 1 h [2] of 86%.
Work on `CNC(=O)c1ccc(Nc2nc(OC3CCC3)c3c(-c4ccc5nc(C)oc5c4)c[nH]c3n2)c(OC)c1` yielded an IC50 (CAL-51 [1]) of 47 nM and an IC50 (BT-474) of 10000 nM.
Work on `CNC(=O)c1ccc(Nc2nc(OC3COC3)c3c(-c4ccc5nc(C)oc5c4)c[nH]c3n2)c(OC)c1` yielded an IC50 (CAL-51 [1]) of 8 nM and an IC50 (BT-474) of 243 nM.
Work on `CNC(=O)c1ccc(Nc2nc(OC3CCCC3)c3c(-c4ccc(-c5ncc[nH]5)cc4)c[nH]c3n2)c(OC)c1` yielded an IC50 (CAL-51 [1]) of 8 nM, an IC50 (BT-474) of 1730 nM and a remaining at 1 h [2] of 64%.
Work on `CNC(=O)c1ccc(Nc2nc(OC3CCCC3)c3c(-c4ccc(OC)cc4)c[nH]c3n2)c(OC)c1` yielded an IC50 (CAL-51 [1]) of 491 nM, an IC50 (BT-474) of 10000 nM and a remaining at 1 h [2] of 76%.
Compound `CNC(=O)c1ccc(Nc2nc(OC3CCCC3)c3c(-c4cccc(CO)c4)c[nH]c3n2)c(OC)c1` has an IC50 (CAL-51 [1]) of 30 nM, an IC50 (BT-474) of 9990 nM and a remaining at 1 h [2] of 54%.
`COc1cc(C(=O)NCC(C)(C)O)ccc1Nc1nc(OC2CCCC2)c2c(-c3ccc4nc(C)oc4c3)c[nH]c2n1` showed an IC50 (CAL-51 [1]) of 61 nM and an IC50 (BT-474) of 10000 nM.
`CNC(=O)c1ccc(Nc2nc(OC3CCCC3)c3c(-c4ccc(O)cc4)c[nH]c3n2)c(OC)c1` gave an IC50 (CAL-51 [1]) of 13 nM, an IC50 (BT-474) of 3320 nM and a remaining at 1 h [2] of 1%.
Work on `CNC(=O)c1ccc(Nc2nc(O[C@H]3CCOC3)c3c(-c4ccc5nc(C)oc5c4)c[nH]c3n2)c(OC)c1` yielded an IC50 (CAL-51 [1]) of 17 nM, an IC50 (BT-474) of 3760 nM and a remaining at 1 h [2] of 62%. For the same compound, the remaining at 1 h [3] was 62%, the clearance [4] was 27.4 mL/min/kg and the Vd [5] was 1.6 L/kg. The MRT [6] was 1 h, the clearance [7] was 19.1 mL/min/kg and the MRT [8] was 0.73 h.
`CNC(=O)c1ccc(Nc2nc(OC3CCCC3)c3c(-c4cccnc4)c[nH]c3n2)c(OC)c1` showed an IC50 (CAL-51 [1]) of 79 nM, an IC50 (BT-474) of 10000 nM and a remaining at 1 h [2] of 59%.
Compound `COc1cc(C(=O)N(C)C)ccc1Nc1nc(OC2CCCC2)c2c(-c3ccc4nc(C)oc4c3)c[nH]c2n1` has an IC50 (CAL-51 [1]) of 113 nM and an IC50 (BT-474) of 8310 nM.
In the case of `CC(=O)O[C@@]12CO[C@@H]1C[C@H](O)[C@@]1(C)C(=O)[C@H](O)C3=C(C)[C@@H](OC(=O)[C@H](O)[C@@H](NC(=O)OC(C)(C)C)c4ccccc4)C[C@@](O)([C@@H](OC(=O)c4ccccc4)[C@H]21)C3(C)C` [DOCETAXEL ANHYDROUS], the Activity (Mus musculus) is reported as 20% and the TGI (CAL-51 [9]) is reported as “Active”.
Compound `CNC(=O)c1ccc(Nc2nc(OC3CCCC3)c3c(-c4ccc(CO)cc4)c[nH]c3n2)c(OC)c1` has an IC50 (CAL-51 [1]) of 89 nM, an IC50 (BT-474) of 10000 nM and a remaining at 1 h [2] of 18%.
`CNC(=O)c1ccc(Nc2nc(OC3CCCC3)c3c(-c4ccc5nc(C)oc5c4)c[nH]c3n2)c(C)c1` gave an IC50 (CAL-51 [1]) of 349 nM and an IC50 (BT-474) of 9610 nM.
In the case of `COc1cc(C(=O)N2CCOCC2)ccc1Nc1nc(OC2CCCC2)c2c(-c3ccc4nc(C)oc4c3)c[nH]c2n1`, the IC50 (CAL-51 [1]) is reported as 351 nM and the IC50 (BT-474) is reported as 6390 nM.
Compound `CNC(=O)c1ccc(Nc2nc(OCCOC)c3c(-c4ccc5nc(C)oc5c4)c[nH]c3n2)c(OC)c1` has an IC50 (CAL-51 [1]) of 147 nM and an IC50 (BT-474) of 3760 nM.
`CNC(=O)c1ccc(Nc2nc(OC3CCCC3)c3c(-c4ccc5cn[nH]c5c4)c[nH]c3n2)c(OC)c1` gave an IC50 (CAL-51 [1]) of 338 nM, an IC50 (BT-474) of 10000 nM and a remaining at 1 h [2] of 85%.
`CNC(=O)c1ccc(Nc2nc(O[C@H]3CC[C@@](C)(O)CC3)c3c(-c4ccc5nc(C)oc5c4)c[nH]c3n2)c(OC)c1` gave an IC50 (CAL-51 [1]) of 8 nM, an IC50 (BT-474) of 10000 nM and a remaining at 1 h [2] of 76%. The remaining at 1 h [3] was 65%, the clearance [4] was 17.6 mL/min/kg and the Vd [5] was 2.9 L/kg. It also gave an MRT [6] of 2.9 h, a clearance [7] of 52.2 mL/min/kg and an MRT [8] of 1 h.
Compound `CNC(=O)c1ccc(Nc2nc(OC3CCCC3)c3c(-c4ccc(-c5nnc[nH]5)cc4)c[nH]c3n2)c(OC)c1` has an IC50 (CAL-51 [1]) of 77 nM, an IC50 (BT-474) of 4860 nM and a remaining at 1 h [2] of 84%.
In the case of `CNC(=O)c1ccc(Nc2nc(OC3CCCC3)c3c(-c4cccc(O)c4)c[nH]c3n2)c(OC)c1`, the IC50 (CAL-51 [1]) is reported as 71 nM and the IC50 (BT-474) is reported as 10000 nM.
For `CNC(=O)c1ccc(Nc2nc(OC3CCCC3)c3c(-c4ccncc4)c[nH]c3n2)c(OC)c1`, the IC50 (CAL-51 [1]) was 17 nM, the IC50 (BT-474) was 10000 nM and the remaining at 1 h [2] was 83%.
